Legend:
[1] = target: T1, 4,4'-diapophytoene desaturase (4,4'-diaponeurosporene-forming) (Staphylococcus aureus (strain Newman), UniProt O07855); experiment: Inhibition of Staphylococcus aureus Newman 6His-tagged CrtN expressed in Escherichia coli BL21(DE3) using diapophytoene as substrate assessed as pigment formation after overnight incubation by spectrophotometric method; design: species or system Staphylococcus aureus subsp. aureus str. Newman
T1 sequence (O07855 whole entry): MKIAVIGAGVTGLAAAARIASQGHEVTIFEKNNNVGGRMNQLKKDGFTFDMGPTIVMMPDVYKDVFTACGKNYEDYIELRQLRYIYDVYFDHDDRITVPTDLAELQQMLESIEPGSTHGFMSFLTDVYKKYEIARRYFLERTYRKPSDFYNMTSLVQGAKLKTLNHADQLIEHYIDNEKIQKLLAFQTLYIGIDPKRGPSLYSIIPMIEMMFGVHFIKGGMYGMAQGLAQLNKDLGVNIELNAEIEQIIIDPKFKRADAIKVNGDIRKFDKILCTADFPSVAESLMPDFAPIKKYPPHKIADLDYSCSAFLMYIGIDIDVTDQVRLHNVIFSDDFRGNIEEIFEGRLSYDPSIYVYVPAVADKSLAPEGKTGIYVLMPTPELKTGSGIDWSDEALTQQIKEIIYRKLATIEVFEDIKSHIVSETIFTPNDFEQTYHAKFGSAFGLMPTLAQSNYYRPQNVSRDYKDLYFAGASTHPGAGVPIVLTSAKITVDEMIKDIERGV
Method in brief: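 Lysate of E. coli BL21(DE3) expressing 6His-CrtN (IPTG 0.5 mM, 16 °C overnight), ~1.41 mg CrtN per reaction, with diapophytoene–phosphatidylcholine emulsion in 0.02 M HEPES pH 7.5 plus FAD. Anaerobic via glucose oxidase 20 U/mL, catalase 20000 U/mL, glucose 2 mM (final). Started with lysate, overnight at 37 °C; triplicate.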

[2] = tested on: Staphylococcus aureus; experiment: Suppression in survival of methicillin-resistant Staphylococcus aureus Mu50 at 0.05 mM measured after overnight incubation by spectrophotometric method; format: ADME, organism-based; conditions: 50 µM
Method in brief: (§1)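 Compound from 20 mM DMSO stock diluted in TSB to final 0.2 or 0.05 mM; DMSO growth controls; paraffin overlay. Overnight cultures inoculated to final OD600 ≈ 0.05; incubated at 37 °C overnight with OD600 read every 30 min.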

[3] = tested on: Staphylococcus aureus; experiment: Suppression in survival of methicillin-resistant Staphylococcus aureus USA400 MW2 at 0.05 mM measured after overnight incubation by spectrophotometric method; format: ADME, organism-based; conditions: 50 µM; method in brief: as §1
[4] = tested on: Staphylococcus aureus; experiment: Suppression in growth of methicillin-resistant Staphylococcus aureus USA300 LAC at 0.2 mM measured after overnight incubation by spectrophotometric method; format: organism-based; conditions: 200 µM; method in brief: as §1
[5] = tested on: Staphylococcus aureus; experiment: Inhibition of staphyloxanthin pigment formation in Staphylococcus aureus Newman after 48 hrs by spectrophotometric method; format: functional, organism-based
Method in brief: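 Compounds as 20 mM DMSO stocks, serial 2-fold dilutions in DMSO; 40 µL added to 4 mL TSB culture, 37 °C for 48 h, in triplicate. Cells washed twice with PBS, pigment extracted with methanol, OD450 measured; IC50 from dose-response curve fit of OD data.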

[6] = Aqueous solubility of the compound by HPLC method; format: physicochemical
Method in brief: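 Calibration with standards at 50, 100, 200, 400 and 800 µg/mL in methanol (peak area vs concentration). 10 mg solid stirred in 1 mL pure water for 24 h, more added if still clear; syringe-filtered, 10 µL injected; solubility read from calibration curve.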

[7] = tested on: Staphylococcus aureus; experiment: Antibacterial activity against Staphylococcus aureus Newman infected Balb/c mouse assessed as reduction of bacterial survival in heart at 5.2 mg, ip bid administered for 4.5 days followed by bacterial infection measured after 5 days; format: functional
Method in brief: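 Female BALB/c mice, 6–8 weeks, dosed ip with compound in sterile water once and every 12 h for 108 h; water vehicle controls. Challenged 12 h after first dose with 1 × 10^7 CFU Newman by retro-orbital injection. Kidneys and hearts homogenised in PBS/0.1% Triton X-100 and plated on TSA for CFU. n = 13 mice; two-tailed Mann-Whitney.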

[8] = Terminal half life in Sprague-Dawley rat at 5 mg/kg, iv administered as single dose; format: ADME, organism-based; conditions: in vivo, read-out: beta t1/2 (converted)
Method in brief: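 Male SD rats, 3 per group, single iv 5 mg/kg or oral 10 mg/kg. Blood sampled 0.083 (iv only), 0.25, 0.5, 1, 2, 4, 6, 8, 24 h postdose; plasma separated at 4 °C, stored −80 °C, analysed within 1 week. Parameters from plasma concentration-time data; F from dose-normalized AUC, oral vs iv.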

[9] = tested on: Staphylococcus aureus; experiment: Antibacterial activity against Staphylococcus aureus Mu50 infected Balb/c mouse assessed as reduction of bacterial survival in kidney at 5.2 mg, ip bid administered for 4.5 days followed by bacterial infection measured after 5 days; format: functional

CN(C/C=C/c1ccc(C(F)(F)F)cc1)Cc1cccc2ccoc12.Cl
IC50 [1]: 339 nM
Activity [2]: Non-toxic
Activity [3]: Non-toxic
Activity [4]: Non-toxic
IC50 [5]: 3.93 nM
solubility [6]: 10000 µg/mL
Activity [7]: 1.01 deltalog10CFU
half-life [8]: 494 min
Activity [9]: 1.11 deltalog10CFU
